Structures can show the parent of a compound that is named as a salt. Where two headings read alike, the source gives them in different places.
Experiments:
mouse vas deferens (δ) [1] = test: MVD isolated tissue bioassay; format: biochemical; details: read-out: MVD (δ) IC50; 50% inhibition of muscle contraction, n = 4, ±SEM
[2] = system: guinea pig ileum/longitudinal muscle myenteric plexus (μ); test: GPI isolated tissue bioassay; format: biochemical; details: for IC50: read-out: GPI (μ) IC50, 50% inhibition of muscle contraction, n = 4, ±SEM
mouse vas deferens (δ) [3] = details: read-out: MVD (δ) IC50; ±SEM; ref [1b] and [13]; cited from earlier work
[4] = system: guinea pig ileum/longitudinal muscle myenteric plexus (μ); details: read-out: GPI (μ) IC50; ±SEM; ref [1b] and [13]; cited from earlier work
mouse hot plate = test: Hot plate antinociception test; format: in vivo; details: mice, icv 0.6 nmol, 30 and 45 min after administration
Method in brief: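 Mice received the test compound locally (icv, 0.6 nmol) or systemically (iv, 3000 nmol) and were assessed on the hot plate, with morphine as a reference. Antinociception expressed as % MPE over time and reported as mean ± SEM. Compared with vehicle-treated animals by two-way ANOVA and Bonferroni post hoc tests; significance P < 0.05.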

[5] = Enzymatic stability in human plasma; format: in vitro ADME; details: 37 °C, compared with Biphalin
Method in brief: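 Test compound incubated in human plasma at 37 °C, with stability followed as a curve over time. Three independent experiments (n = 3), reported as mean ± SEM. Groups compared by two-way ANOVA with Bonferroni post hoc comparisons.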

## C[C@@H](NC(=O)C[C@@H](N)Cc1ccc(O)cc1)C(=O)NCC(=O)N[C@@H](Cc1ccccc1)C(=O)NNC(=O)[C@H](Cc1ccccc1)NC(=O)CNC(=O)[C@@H](C)NC(=O)C[C@@H](N)Cc1ccc(O)cc1 [Compound 4, 2 TFA·(hβ^3Tyr-D-Ala-Gly-Phe-NH)2]
Mouse vas deferens (δ) [1]
  IC50: 710 ± 97 nM
[2]
  IC50: 670 ± 139 nM

## C[C@@H](NC(=O)[C@@H](N)Cc1ccc(O)cc1)C(=O)NCCC(=O)N[C@@H](Cc1ccccc1)C(=O)NNC(=O)[C@H](Cc1ccccc1)NC(=O)CCNC(=O)[C@@H](C)NC(=O)[C@@H](N)Cc1ccc(O)cc1 [Compound 2, 2 TFA·(Tyr-D-Ala-βAla-Phe-NH)2]
Mouse vas deferens (δ) [1]
  IC50: 1300 ± 221 nM
[2]; at 1 μM
  GPI (μ) inhibition at fixed concentration: 9.2% at 1 μM
[2]; ratio
  IC50 (GPI)/IC50 (MVD): >0.75

## Biphalin [Bph]
Mouse vas deferens (δ) [3]
  IC50: 2.7 ± 1.5 nM
[4]
  IC50: 8.8 ± 0.3 nM

## C[C@@H](NC(=O)[C@@H](N)Cc1ccc(O)cc1)C(=O)NCC(=O)N[C@H](CC(=O)NNC(=O)C[C@H](Cc1ccccc1)NC(=O)CNC(=O)[C@@H](C)NC(=O)[C@@H](N)Cc1ccc(O)cc1)Cc1ccccc1 [Compound 1, 2 TFA·(Tyr-D-Ala-Gly-hβ^3Phe-NH)2]
Mouse vas deferens (δ) [1]
  IC50: 33 ± 9.4 nM
[2]
  IC50: 50 ± 6.5 nM
Mouse hot plate
  MPE (antinociceptive effect): 100%
[5]
  enzymatic stability, remaining parent compound versus time: increased stability

Source: PMC3942533 (Journal of medicinal chemistry, 2013)
